Assay results: publication PMC4186684 (Molecular Pharmaceutics, 2014)
In brackets after ≈: the same amount, converted by molar mass.

Tests used:
SK-OV-3 cells = assay: Confocal laser scanning microscopy of cellular uptake; type: cell-based, human; conditions: 10 μM, 1 h at 37 °C, Opti-MEM I, 488 nm excitation
Summary of the method: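 SK-OV-3 cells were seeded on coverslips in complete EMEM at 1 × 10⁵ cells/well and held at 50% confluency. Medium was replaced with fluorescein-labeled test peptide in Opti-MEM I reduced serum medium for 1 h at 37 °C. Cells were washed three times with PBS containing Ca/Mg and mounted. Imaging used 488 nm argon laser excitation and a 505–530 nm band-pass filter. FAM served as the comparison.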

[1] = tested on: methicillin-resistant S. aureus (MRSA, ATCC 43300); assay: MIC by broth microdilution; type: cell-based; conditions: Staphylococcus aureus, ATCC43300|MRSA
Summary of the method: (§1)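 Cultures were grown overnight in tryptic soy broth at 37 °C, shaken at 175 rpm, then diluted from 1 × 10⁸ to 1 × 10⁵ CFU/mL. Peptides were 5 mM stocks in water, or in 50 mM NH₄HCO₃ for poorly soluble ones. Test compound was mixed 1:39 (v/v) with the suspension, serially 2-fold diluted and incubated statically overnight at 37 °C. MIC was the lowest concentration with no visible growth, in triplicate. Controls were tetracycline (MRSA) and tobramycin (P. aeruginosa).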

MRSA (ATCC 43300) = assay: MIC used as basis of the time-kill studies; type: cell-based; conditions: Staphylococcus aureus, ATCC43300|MRSA
E. coli (ATCC 35218) = assay: MIC used as basis of the time-kill studies; type: cell-based; conditions: Escherichia coli, ATCC35218
P. aeruginosa (PAO1) = assay: MIC by broth microdilution; type: cell-based; conditions: Pseudomonas aeruginosa
Summary of the method: as §1

5(6)-Carboxyfluorescein [FAM]
intracellular fluorescence / localisation (CLSM) (SK-OV-3 cells): no significant fluorescence

CN(C)[C@@H]1C(O)=C(C(N)=O)C(=O)[C@@]2(O)C(O)=C3C(=O)c4c(O)cccc4[C@@](C)(O)[C@H]3C[C@@H]12 [tetracycline]
MIC [1]: 0.156 µg/mL (≈ 0.351 µM)
MIC (MRSA (ATCC 43300)): 0.5 µg/mL (≈ 1.13 µM)
MIC (E. coli (ATCC 35218)): 2 µg/mL (≈ 4.5 µM)

NC[C@H]1O[C@H](O[C@H]2[C@H](O)[C@@H](O[C@H]3O[C@H](CO)[C@@H](O)[C@H](N)[C@H]3O)[C@H](N)C[C@@H]2N)[C@H](N)C[C@@H]1O [tobramycin]
MIC (P. aeruginosa (PAO1)): 0.731 µg/mL (≈ 1.56 µM)
